# Source: PubChem BioAssay
# RBBP9 inhibitor: blocks human serine hydrolase RBBP9 | inhibition, % at 7.94 µM | O75884 | recombinant RBBP9, FP-Rh probe fluorescence polarization | actives 0.2% (n = 220,000);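 active = inhibition above the campaign mean of all tested compounds plus 3 SD, cut at about 14% in these data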;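 also: plate controls were DMSO wells with RBBP9 for no effect and wells lacking RBBP9 protein for full effect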
#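 Test system: recombinant human RBBP9; Timing: 30 min then 45 min, 25 °C; Detection: fluorescence polarization; Control set: RBBP9 with DMSO as uninhibited control, no-protein wells as full inhibition; Compound dosing: one concentration, 7.94 µM nominal, 0.794% DMSO; Probe or stimulus: FP-Rh activity-based probe, 375 nM before mixing.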
# EP2 mod: modulators of human EP2 prostaglandin E2 receptor. induction, % at 25 µM. EP2-expressing cells, cAMP HTRF FRET, PGE2 co-stimulation. actives 0.83% (n = 260,000). P43116. AID 940;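 active = compounds whose cAMP rise, as percent of the full-agonist control response, exceeds 60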;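 also: rat C6 glioma line stably carrying human EP2 under a CMV promoter; the protocol text gives 20 µM as final concentration; 100% = response of wells given 1 µM PGE2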
# EP2 antag: blocks the human prostaglandin E2 receptor EP2 | inhibition, % at 25 µM | AID 1422 | actives 0.52% (n = 260,000) | P43116 | C6 glioma cells expressing human EP2, cAMP TR-FRET; cells stimulated with saturating PGE2;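 active = percent inhibition above 40 after rounding to a whole number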;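 also: rat C6 glioma host cells with rolipram phosphodiesterase inhibitor present; the protocol text gives 20 µM as final concentration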
# ABCB1 block: blocks JC-1 efflux by human ABCB1 transporter. actives 0.067% (n = 190,000). CCRF-Adr cells, flow cytometry. inhibition, % at 6.6 µM. P08183; in the data active = inhibition above about 40%;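 also: 0% = vehicle and 100% = reference inhibitor; higher value means more JC-1 retained so stronger ABCB1 efflux block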
# ABCG2 inh: inhibitors of human ABCG2 transporter, ABCB1 counter-screen; Q9UNQ0; IgMXP3 cells, JC-1 efflux, flow cytometry; actives 0.1% (n = 190,000); inhibition, % at 6.6 µM; AID 1325;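 active = inhibition above 80%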;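 also: 0% = DMSO and 100% = nicardipine control wells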
# Target sequence (Q9UNQ0 whole entry, looked up): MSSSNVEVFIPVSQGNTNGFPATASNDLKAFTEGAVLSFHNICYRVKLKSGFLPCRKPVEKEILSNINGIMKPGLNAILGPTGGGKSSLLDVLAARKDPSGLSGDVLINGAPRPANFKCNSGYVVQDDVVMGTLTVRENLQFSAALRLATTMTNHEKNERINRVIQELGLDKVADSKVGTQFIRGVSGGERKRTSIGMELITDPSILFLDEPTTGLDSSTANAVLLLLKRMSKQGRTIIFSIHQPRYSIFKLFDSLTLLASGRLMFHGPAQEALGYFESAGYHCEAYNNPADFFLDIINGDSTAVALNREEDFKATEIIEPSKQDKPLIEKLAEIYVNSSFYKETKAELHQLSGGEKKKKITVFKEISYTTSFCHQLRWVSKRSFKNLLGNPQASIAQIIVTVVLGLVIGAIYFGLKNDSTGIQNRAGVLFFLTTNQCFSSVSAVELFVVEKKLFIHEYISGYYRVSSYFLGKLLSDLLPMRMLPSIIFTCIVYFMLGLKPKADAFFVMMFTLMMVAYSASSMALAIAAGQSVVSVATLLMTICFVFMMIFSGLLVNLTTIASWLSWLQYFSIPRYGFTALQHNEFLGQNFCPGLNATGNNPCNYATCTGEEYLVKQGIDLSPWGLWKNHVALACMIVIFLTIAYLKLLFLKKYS
#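 Times: 10 min at 25 °C | Test system: Two drug-resistant human cell lines, ABCG2 and ABCB1 | Quantity: 3 million cells/mL final, two lines in 1:1 ratio | Signal: Flow cytometry, 530 nm JC-1 signal | Dosing: Compound at 6.6 µM | Controls: Nicardipine and DMSO wells | Reagent: JC-1 as fluorescent efflux pump substrate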
# EP2 cAMP induct: EP2 receptor cAMP induction, counter-screens negative; shares compounds with EP2 mod; C6 glioma EP2 cells, cAMP HTRF induction; plus low (about EC15) PGE2 agonist; calls only at 20 µM (by protocol); actives 47% (n = 1,300);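 active = cAMP induction above 50% in the main assay while under 30% in all four parallel counter assays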;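 also: rat C6 glioma cells stably expressing human EP2 receptor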
# The depositor's hits bear a star; i = inactive; . = no result given; + = active, no number. In the library only some 1.5% were active in any assay of this set; here they are far more common.
SMILES,RBBP9 inhibitor,EP2 mod,EP2 antag,ABCB1 block,ABCG2 inh,EP2 cAMP induct
CC1=CCc2c(cc3oc(C)cc(=O)c3c2O)OC1,.,52,4,.,.,i
CCC(c1nnnn1C1CCCC1)N(CCc1ccccc1)Cc1cc2c(C)ccc(C)c2[nH]c1=O (configuration not stated),.,46,19,.,.,.
CCC(=O)Oc1ccc(-c2cnc3ccccc3n2)cc1,-2,-1,9,0,11,.
Cn1c2c(c(=O)n(C)c1=O)CN(CCCN1CCOCC1)CN2,6,-4,6,0,0,.
Cc1ccccc1Cn1c2ccccc2c2cn[nH]c(=O)c21,-6,62*,-7,1,9,+
CCCc1cc(CNC(=O)Cn2cnc3sc(C)cc3c2=O)on1,.,-18,5,.,.,.
CCNc1nc(NCC)nc(SCCOc2ccc(C)cc2)n1,4,82*,6,0,15,+
O=C(NCc1ccco1)c1ccc(=O)[nH]n1,-2,67*,13,-2,-3,i
Cc1nn(CC(=O)N2CCCC(C)C2)c(=O)c2cc3ccsc3n12 (configuration not stated),.,-8,.,.,.,.
Cc1cc(C)c2c(n1)sc1c(=O)n(Cc3ccccc3Cl)nnc12,9,67*,.,1,3,i
Cc1ccccc1Nc1cccc2nonc12,-4,67*,7,0,5,+
O=C1N2c3ccccc3CCc3cccc(c32)C1(O)C(F)(F)F (configuration not stated),-4,79*,10,1,16,i
CCSc1cc(N2CCOCC2)nc(-c2ccc(Cl)cc2)n1,-5,76*,15,0,5,+
COC(=O)NC1(C(F)(F)F)C(=O)NC(C)=C1C(=O)OC (configuration not stated),-9,71*,10,0,1,i
CCC(=O)Nc1nnc(SCC(=O)c2ccc3c(c2)Cc2ccccc2-3)s1,-13,29,.,0,0,.
CC(C)OC(=O)c1c(NC(=O)CCn2nnc3ccccc32)sc2c1CCCC2,-4,53,11,1,5,i
COC(=O)c1c(NC(=S)NN2CCOCC2)sc2c1CCCC2,-2,46,4,1,6,i
O=c1c2oc3ccccc3c2[nH]c(=S)n1-c1ccccc1,-3,71*,13,0,-1,i
C=CCn1c(-c2oc3nc(-c4ccccc4)cc(-c4ccccc4)c3c2N)n[nH]c1=S,1,61*,4,1,1,i
O=S(=O)(Nc1ccc(N=Nc2ccc(O)c3ccccc23)cc1)c1ccccc1,4,-85,14,0,-4,.
N#C/C(=C\c1ccc(N2CCOCC2)o1)C(=O)Nc1ccc(O)cc1,-4,-31,6,0,6,.
Cn1c(=O)[nH]c(=O)c2c1nc(CN1CCN(c3ccccc3F)CC1)n2CCCc1ccccc1,-4,85*,12,3,2,i
COc1cc(O)c2c(=O)cc(C)oc2c1CC=C(C)C,.,92*,9,.,.,+
COc1ccc(C)cc1-n1c(=O)c2ccccc2c2ccccc2c1=O,-4,74*,5,1,5,i
CC(=O)c1c(C(=S)Nc2ccccc2)cnn1-c1ccc(Br)cc1,.,5,11,.,.,.
SMILES,RBBP9 inhibitor,EP2 mod,EP2 antag,ABCB1 block,ABCG2 inh,EP2 cAMP induct
CCCC(=O)Nc1ccccc1Sc1ncnc2scc(-c3ccccc3)c12,-13,68*,6,1,2,i
CC1CCCCN1c1nc2c(c(=O)[nH]1)CCN(Cc1cccn1-c1cccnc1)C2 (configuration not stated),.,-7,10,.,.,.
CC(C)Cc1nc(SCc2cccnc2)c2c(=O)n(C)c(=O)n(C)c2n1,1,63*,5,4,4,i
COc1ccc(NC(=O)Cn2ncc3cccn3c2=O)cc1OC,.,-22,2,.,.,.
CCN(Cc1ccccc1)C(c1cc2ccc(OC)cc2[nH]c1=O)c1nnnn1CC1CCCO1 (configuration not stated),.,4,15,.,.,.
COc1ccc(-c2cc(C(F)(F)F)nc(N3CCOCC3)n2)cc1OC,-4,70*,6,2,10,+
CCCCCOC(=O)c1[nH]c2c(c1C)C(=O)C(C(=O)OC)C(C)C2 (configuration not stated),1,91*,12,1,3,+
